An excerpt weighted towards active compounds, which were near 2.6% of everything screened.
T cell modulator: modulators of CD8 T cell-vesicle binding, primary screen, mouse 2C CD8+ T cells, flow cytometry | 2C CD8+ T cell-vesicle binding; hits give low values | response (vesicle binding), % at 7 µM | 0.068% of 330,000 active;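 active = response, share of CD8 T cells binding vesicles, and their 90th percentile fluorescence all below set limits, cut at about 80% in these data, passing the limit was not always enough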;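 note: values below 100% mean blocked vesicle binding to the CD8+ T cells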
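Test system: purified 2C TCR transgenic mouse naive CD8+ T cells. Probe or stimulus: QL9-peptide-loaded Drosophila micro-vesicles bearing Ld, ICAM-1 and B7-1. Incubation: binding step 1.5 h, 37 °C, antibody labelling 20 min, ice. Measured by: flow cytometry of vesicle-bound cells.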
Rce1 inhib: yeast Rce1p protease inhibitors, primary screen, biochemical, fluorescence, cell-free homogeneous; CAAX prenyl protease 2 (Saccharomyces cerevisiae (strain ATCC 204508 / S288c)), Q03530; yeast membranes, quenched prenylated peptide cleavage fluorescence; calls only; 0.27% of 290,000 active;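 active = fall in fluorescence gain of 50% or more versus controls, with final raw signal at or below 3038400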
SKN-1 inh: suppressors of acrylamide-induced Pgst-4::GFP reporter in worms, primary screen, SKN-1 inhibitor project, whole organism, uHTS, GFP/RFP fluorescence ratio, strain VP596; C. elegans VP596 Pgst-4::GFP/RFP ratio, 24 h; inhibition, % at 21.8 µM; 0.49% of 360,000 active; AID 624304, 2012;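 active = interference check ratio from 0.5 to 1.5 plus GFP to RFP signal ratio inhibition reaching or exceeding a fixed threshold, cut at about 30% in these data, passing the limit was not always enough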
Myeloid diff MLP: induction of myeloid progenitor differentiation, primary screen, cell-based, flow cytometry, MLPCN library. ER-HoxA9 myeloid progenitors, lysozyme-GFP differentiation. calls only at 10 µM. 1% of 360,000 active;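 active = normalized GFP-positive differentiation at or above the plate's own cutoff, the solvent-only control mean plus 3 SD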;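 note: cells exposed to compound for four days before flow analysis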
Rin1-Abl PPI inh: inhibitors of Rin1-Abl protein binding, primary screen, biochemical, TR-FRET; 0.4% of 360,000 active; AID 588664, 2011; inhibition, % at 7.35 µM; Tyrosine-protein kinase ABL1 (Homo sapiens) + Ras and Rab interactor 1 (Homo sapiens), …; in the data active = inhibition above about 5%, passing the limit was not always enough
GRK2 aptamer HTS: compounds blocking aptamer binding on GRK2 – biochemical, human GRK2, bead flow cytometry, HTS, primary screen; FAM-aptamer displacement from GRK2; Beta-adrenergic receptor kinase 1 (Homo sapiens), P25098; 0.59% of 330,000 active; inhibition of aptamer binding, % at 10 µM; AID 488847, 2010;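 active = inhibition of aptamer binding above 40%, roughly 3 SD of noise, on plates passing a quality check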;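 note: median bead fluorescence of bound FAM aptamer so fluorescent compounds give negative values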
Target sequence (P25098 whole entry, looked up): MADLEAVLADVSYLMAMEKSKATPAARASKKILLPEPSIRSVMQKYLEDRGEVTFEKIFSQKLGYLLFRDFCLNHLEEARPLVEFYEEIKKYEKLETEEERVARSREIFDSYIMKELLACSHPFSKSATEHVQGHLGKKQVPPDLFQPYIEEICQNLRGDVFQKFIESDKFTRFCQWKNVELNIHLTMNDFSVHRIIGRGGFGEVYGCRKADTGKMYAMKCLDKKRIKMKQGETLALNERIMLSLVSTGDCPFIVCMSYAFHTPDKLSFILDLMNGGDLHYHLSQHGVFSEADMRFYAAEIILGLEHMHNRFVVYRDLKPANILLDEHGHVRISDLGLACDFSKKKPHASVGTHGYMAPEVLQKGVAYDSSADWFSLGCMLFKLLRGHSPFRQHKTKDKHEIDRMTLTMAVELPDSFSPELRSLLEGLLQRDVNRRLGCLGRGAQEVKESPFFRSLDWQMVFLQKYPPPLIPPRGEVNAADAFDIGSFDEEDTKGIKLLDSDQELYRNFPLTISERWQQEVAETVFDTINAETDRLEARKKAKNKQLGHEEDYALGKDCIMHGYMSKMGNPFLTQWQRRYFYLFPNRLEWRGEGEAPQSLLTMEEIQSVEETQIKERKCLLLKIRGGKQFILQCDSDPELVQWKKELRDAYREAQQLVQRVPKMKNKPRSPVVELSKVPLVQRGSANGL
Myeloid diff CP1: inducers of myeloid progenitor differentiation, confirmation, cell-based, GFP/Mac1 flow cytometry, cherry pick 01; shares compounds with Myeloid diff MLP; ER-HoxA9 myeloid progenitors, GFP/Mac1 double-positive flow; calls only; 2% of 2,300 active;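 active = share of green or green-and-red cells above 9 and 9% in run 1 or 4 and 3% in run 2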
GFP autofluor: counter-screen for myeloid differentiation promoters: compound fluorescence; shares compounds with Myeloid diff MLP; ER-HoxA9 myeloid progenitors, no estrogen, GFP autofluorescence flow cytometry; vehicle wells 0%, positive control 100%; fluorescence response, % (concentration not given with the values); 7.4% of 2,300 active;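 active = over 5% cells positive for green fluorescent reporter, or over 2% positive for both it and APC stain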
Hits are given with their value; i = inactive; nt = no result given; + = active, no number.

SMILES | T cell modulator | Rce1 inhib | SKN-1 inh | Myeloid diff MLP | Rin1-Abl PPI inh | GRK2 aptamer HTS | Myeloid diff CP1 | GFP autofluor
CSc1ncccc1C(=O)N1CCCC(C(=O)c2ccc3ccccc3c2)C1 (centres undefined) | i | i | i | i | i | i | nt | nt
O=C(CN(Cc1ccc(F)cc1)C(=O)c1csnn1)NC1CCCC1 | i | nt | i | i | i | i | nt | nt
O=C(COC(=O)c1cccs1)NCc1ccc2c(c1)OCO2 | i | i | i | + | i | i | i | i
COc1ccc(C(=O)Cn2cc[n+](C)c2)cc1 | i | i | i | + | i | i | i | i
Cn1nc(-c2ccc(Cl)cc2)c2cc(C(=O)N3CCN(c4ccccc4)CC3)sc21 | i | i | i | i | i | i | nt | nt
COc1ccc(CNC(=O)Nc2nc(C(N)CCc3ccccc3)cs2)cc1 (centres undefined) | nt | nt | i | i | i | nt | nt | nt
Cc1ccc(S(=O)(=O)CCC(=O)OC(C)C(=O)NC2CCCCC2C)cc1 (centres undefined) | i | i | i | nt | i | i | nt | nt
Cc1ccc(C2C(C#N)=C(N)Oc3cc(N)ccc32)cc1 (centres undefined) | i | i | i | i | i | i | nt | nt
O=C(O)C1Cc2ccccc2-c2ccccc2C1 | i | i | i | i | i | i | nt | nt
CCNc1ccc(S(=O)(=O)N2CCOCC2)cc1NCC(=O)Nc1cccc(Br)c1 | nt | nt | i | i | i | nt | nt | nt
O=c1c2ccccc2c(/C=N/NS(=O)(=O)c2ccccc2)c(O)n1-c1ccccn1 | i | nt | i | i | i | i | i | i
COc1ccc(-c2ccc(C(=O)NCc3ccc(N4CCN(C)CC4)cc3)c3occc23)c(C)c1 | nt | nt | i | + | i | nt | i | i
CCc1ccc(NC(=O)[C@H](C)NC(=O)C2CCN(C(=O)[C@@H](N)C(C)C)CC2)cc1 | i | i | i | i | i | i | nt | nt
CN1C(=O)/C(=C/c2cn(CC(=O)N3CCCCC3)c3ccccc23)NC1=S | i | i | i | + | i | i | i | 97
O=C(Nc1ccc2oc(-c3cccnc3)nc2c1)c1ccco1 | i | i | i | i | i | i | nt | nt
Cc1ccc(OCCCN2C(=O)C(=O)c3cc(C)ccc32)cc1 | i | i | i | i | i | i | nt | nt
CCn1c(CNC(=O)COc2ccc(C(C)C)cc2)nnc1SCC(=O)Nc1cc(F)ccc1C | i | i | i | i | i | i | nt | nt
CCN(Cc1ccccc1)c1c(C(=O)O)cnc2c1cnn2C | i | i | i | i | i | i | nt | nt
O=C(Cn1c(=O)n(Cc2ccco2)c(=O)c2cc(Cl)ccc21)NCC1CCCO1 (centres undefined) | i | i | i | + | i | i | i | i
CC(=O)Nc1ccc(NC(=O)C(C)O/N=C/c2cccc([N+](=O)[O-])c2)cc1 (centres undefined) | i | i | i | i | i | i | i | i
Cc1ccc(S(=O)(=O)N2CCN(C(=O)c3cc(C4CC4)nn3-c3ccccc3)CC2)cc1 | nt | nt | i | i | i | nt | nt | nt
CC(C)CCn1c2ccccc2c2cc(CC(N)=O)ccc21 | i | i | i | i | i | i | nt | nt
CCn1c(COc2ccccc2)nnc1SCC(=O)C(C)(C)C | i | i | i | + | i | i | i | i
CCOC(=O)c1[nH]c(C)c(C(=O)Nc2ccc(Cl)cc2)c1C | i | i | i | i | i | i | nt | nt
O=C(CSc1nnc(-c2cccs2)o1)OCc1ccccc1 | i | i | i | nt | i | i | nt | nt
Cc1ccc(CNC(=O)COC(=O)c2nc(-c3ccccc3)oc2C)cc1 | i | nt | i | i | i | i | i | i
CC(C)N1CCN(Cc2ccc(-c3ccccc3)cc2)CC1CCO (centres undefined) | i | i | i | i | i | i | nt | nt

Bioassay records as filed in PubChem.
